Experimental data reported in ChEMBL document CHEMBL1157192, “No carrier added synthesis of O-(2'-[18F]fluoroethyl)-L-tyrosine via a novel type of chiral enantiomerically pure precursor, NiII complex of a (S)-tyrosine Schiff base” (Bioorg Med Chem, 2008).

Key:
Details in all cases: in vivo
Liver [1] = assay: Biodistribution in liver of Wistar rat bearing glioma35 rat tumor at 150-180 uCi after 40 mins; type: ADME, organism-based
In short: (§1)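 Male Wistar rats (150–200 g) received 150–180 μCi ([…]) [18F]FET in 0.3 mL isotonic solution via the jugular vein. They were killed at 40 min. Organs were dissected, blotted of blood, weighed and gamma-counted, and values are given as %ID/g, with five rats per time point. Glioma35 homografts grew for 14 days after subcutaneous or intramuscular injection into the right hind limb. Abscesses were raised by turpentine oil (10 μL) into the right hind-limb muscle 24 h before the experiment.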

Heart [2] = assay: Biodistribution in heart of Wistar rat bearing turpentine-induced aseptic abscess at 150-180 uCi after 40 mins; type: ADME, organism-based; in short: as §1
Brain [3] = assay: Biodistribution in brain of Wistar rat bearing turpentine-induced aseptic abscess at 150-180 uCi after 40 mins; type: ADME, organism-based; in short: as §1
[4] = Biodistribution in tumor of Wistar rat bearing glioma35 rat tumor at 150-180 uCi after 40 mins; type: ADME, organism-based, Neoplasm; in short: as §1
Muscle tissue [5] = assay: Biodistribution in muscle of Wistar rat bearing turpentine-induced aseptic abscess at 150-180 uCi after 40 mins; type: ADME, organism-based; in short: as §1
Kidney [6] = assay: Biodistribution in kidney of Wistar rat bearing glioma35 rat tumor at 150-180 uCi after 40 mins; type: ADME, organism-based; in short: as §1
Blood [7] = assay: Biodistribution in blood of Wistar rat bearing turpentine-induced aseptic abscess at 150-180 uCi after 40 mins; type: ADME, organism-based; in short: as §1
[8] = Biodistribution in urinary bladder of Wistar rat bearing turpentine-induced aseptic abscess at 150-180 uCi after 40 mins; type: ADME, organism-based; in short: as §1
Liver [9] = assay: Biodistribution in liver of Wistar rat bearing turpentine-induced aseptic abscess at 150-180 uCi after 40 mins; type: ADME, organism-based; in short: as §1
Kidney [10] = assay: Biodistribution in kidney of Wistar rat bearing turpentine-induced aseptic abscess at 150-180 uCi after 40 mins; type: ADME, organism-based; in short: as §1
Brain [11] = assay: Biodistribution in brain of Wistar rat bearing glioma35 rat tumor at 150-180 uCi after 40 mins; type: ADME, organism-based; in short: as §1
Heart [12] = assay: Biodistribution in heart of Wistar rat bearing glioma35 rat tumor at 150-180 uCi after 40 mins; type: ADME, organism-based; in short: as §1
[13] = Biodistribution in urinary bladder of Wistar rat bearing glioma35 rat tumor at 150-180 uCi after 40 mins; type: ADME, organism-based; in short: as §1
Blood [14] = assay: Biodistribution in blood of Wistar rat bearing glioma35 rat tumor at 150-180 uCi after 40 mins; type: ADME, organism-based; in short: as §1
Muscle tissue [15] = assay: Biodistribution in muscle of Wistar rat bearing glioma35 rat tumor at 150-180 uCi after 40 mins; type: ADME, organism-based; in short: as §1
[16] = Biodistribution in abscess of Wistar rat bearing turpentine-induced aseptic abscess at 150-180 uCi after 40 mins; type: ADME, organism-based; in short: as §1

For `N[C@@H](Cc1ccc(OCC[18F])cc1)C(=O)O` [FLORETYROSINE F18], the Drug uptake (Liver [1]) was 1.03 % ID/g, the Drug uptake (Heart [2]) was 1.47 % ID/g and the Drug uptake (Brain [3]) was 1 % ID/g. For the same molecule, the Drug uptake [4] was 2.53 % ID/g, the Drug uptake (Muscle tissue [5]) was 1.32 % ID/g and the Drug uptake (Kidney [6]) was 0.86 % ID/g. The Drug uptake (Blood [7]) was 1.45 % ID/g, the Drug uptake [8] was 3.94 % ID/g and the Drug uptake (Liver [9]) was 1.24 % ID/g. The Drug uptake (Kidney [10]) was 1.58 % ID/g, the Drug uptake (Brain [11]) was 0.54 % ID/g and the Drug uptake (Heart [12]) was 0.98 % ID/g. It also gave a Drug uptake [13] of 2.51 % ID/g, a Drug uptake (Blood [14]) of 1.24 % ID/g and a Drug uptake (Muscle tissue [15]) of 0.84 % ID/g. It also gave a Drug uptake [16] of 1.75 % ID/g.
